Screening results deposited in PubChem by The Scripps Research Institute Molecular Screening Center.
This is a sample that favours compounds with a hit; in the whole collection about 1.8% have one here.
M4 antag: antagonists of human muscarinic M4 receptor (CHRM4); CHO-hM4 cells, ACh EC80, Fluo-8 calcium fluorescence; inhibition, % at 3 µM; 360,000 compounds, 0.73% hits;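 active = inhibition above its plate's cutoff, the mean inhibition of sample wells plus 3 SD, cut at about 27% in these data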;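 note: 0% = acetylcholine EC80 with DMSO and 100% = DMSO without agonist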
Target sequence (P08173 whole entry, looked up): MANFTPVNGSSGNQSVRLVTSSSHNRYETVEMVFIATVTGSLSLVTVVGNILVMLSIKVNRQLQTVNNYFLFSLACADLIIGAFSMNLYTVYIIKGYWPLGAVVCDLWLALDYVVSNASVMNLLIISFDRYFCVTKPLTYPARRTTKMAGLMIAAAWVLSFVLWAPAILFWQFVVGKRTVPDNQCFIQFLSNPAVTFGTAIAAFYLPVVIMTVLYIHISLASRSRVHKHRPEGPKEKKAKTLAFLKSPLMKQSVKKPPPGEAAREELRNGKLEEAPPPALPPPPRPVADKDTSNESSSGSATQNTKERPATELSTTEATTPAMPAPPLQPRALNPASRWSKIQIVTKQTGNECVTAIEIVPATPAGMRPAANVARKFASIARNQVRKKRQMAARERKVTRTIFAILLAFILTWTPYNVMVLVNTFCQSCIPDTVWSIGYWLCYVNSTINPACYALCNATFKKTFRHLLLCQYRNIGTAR
CHRM5 agonist: agonists of human muscarinic M5 receptor (CHRM5); P08912; CHO-K1 hM5 cells, Fluo-8 calcium fluorescence; 0% DMSO wells, 100% maximal acetylcholine response; activation, % at 3 µM; 360,000 compounds, 0.19% hits;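 active = activation above the run's mean over test compounds plus 3 SD, cut at about 23% in these data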;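 note: signal is peak over basal fluorescence ratio across the kinetic read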
M5 PAM: CHRM5 positive allosteric modulation | P08912 | activation, % at 3 µM | 360,000 compounds, 0.3% hits | CHO-K1 hM5, Fluo-8 calcium, ACh EC20 PAM; 0% = ACh EC20, 100% = ACh EC100;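 active = activation above the run cutoff, the mean activation of all test compounds plus 3 SD, cut at about 18% in these data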
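Replicates: One well per compound, no replicates | System: Human M5 receptor in CHO-K1 cells | Benchmarks: Low control EC20 acetylcholine (0%), high control EC100 acetylcholine (100%) | Probe or stimulus: Acetylcholine, EC20 level | Times: Fluo-8 loading 80 min at 37 °C plus 30 min room temperature | Signal: Intracellular calcium via Fluo-8 fluorescence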
M4 PAM: positive allosteric modulators of human muscarinic M4 receptor; P08173; CHO-K1 hM4/Gqi5, Fluo-8 calcium fluorescence, ACh EC20; 0% = ACh EC20, 100% = maximal ACh; activation, % at 3 µM; 360,000 compounds, 0.4% hits;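 active = activation above its plate's cutoff, the mean activation of sample wells plus 3 SD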
CHRM4 agonist: CHRM4 agonism in calcium assay. P08173. CHO-K1 hM4/Gqi5, Fluo-8 calcium fluorescence; vehicle 0%, full acetylcholine response 100%. activation, % at 3 µM. 360,000 compounds, 0.14% hits. AID 624127;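 active = activation above the run mean over all test wells plus 3 SD, cut at about 32% in these data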;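 note: peak over basal fluorescence ratio per well then scaled between controls; 0% = DMSO wells and 100% = acetylcholine at EC100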
M5 antag: CHRM5 antagonism in calcium assay; P08912; CHO-hM5 cells, Fluo-8 calcium fluorescence, ACh EC80; inhibition, % at 3 µM; 360,000 compounds, 0.59% hits;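 active = inhibition above a per-plate cutoff, the mean of that plate's test compounds plus 3 SD, cut at about 27% in these data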;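 note: 0% = acetylcholine EC80 with DMSO and 100% = DMSO without agonist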
* = called active by the depositor.

CC1CC(C)CN(c2ncc3c(n2)CC(c2ccccc2Cl)CC3=O)C1 (stereo not given) was read as M4 antag 16, CHRM5 agonist 1, M5 PAM 7, M4 PAM 7, CHRM4 agonist 0 and M5 antag -8.
OCCOc1nnnn1-c1ccccc1 was read as M4 antag 1, CHRM5 agonist 1, M5 PAM 6, M4 PAM 10, CHRM4 agonist 1 and M5 antag -5.
For CC(=O)Nc1ccccc1NC(=O)C/C(C)=N/NC(=O)c1ccc([N+](=O)[O-])c(Cl)c1 the results were M4 antag -3, CHRM5 agonist 1, M5 PAM 1, M4 PAM 24*, CHRM4 agonist 1 and M5 antag -9.
For Cc1ccc(/C=C2\CCC3=C2OC(N)=C(C#N)C3c2ccc(C)cc2)cc1 (stereo not given) the results were M4 antag 30*, CHRM5 agonist 4, M5 PAM -28, M4 PAM 1, CHRM4 agonist 15 and M5 antag 33*.
For CC(=O)c1sc(Nc2ccccc2)nc1C the results were M4 antag -3, CHRM5 agonist -7, M5 PAM 5, M4 PAM -3, CHRM4 agonist 0 and M5 antag 4.
For CCOC(=O)C1=C(COC(=O)CNS(=O)(=O)c2ccc(C)c(C)c2)NC(=O)NC1C (stereo not given) the results were M4 antag 0, CHRM5 agonist 1, M5 PAM -1, M4 PAM -3, CHRM4 agonist 3 and M5 antag -3.
Screening CC[C@H](C)[C@H](NC(=O)OCc1ccccc1)C(=O)OCC(=O)N1CCN(c2ccc(F)cc2)CC1 returned M4 antag 2, CHRM5 agonist 0, M5 PAM -5, M4 PAM -4, CHRM4 agonist 14 and M5 antag 11.
Screening CCC(OC(=O)c1ccco1)C(=O)NCc1ccc(C)cc1 (stereo not given) returned M4 antag 9, CHRM5 agonist -4, M5 PAM -5, M4 PAM -6, CHRM4 agonist 0 and M5 antag 0.
For N=C1/C(=C/c2cccn2Cc2ccc(F)cc2)C(=O)N=C2SC=CN12 the results were M4 antag -9, CHRM5 agonist -5, M5 PAM -1, M4 PAM -3, CHRM4 agonist 7 and M5 antag 6.
Screening O=C(CSc1nc(O)cc(=O)[nH]1)N1CCOCC1 returned M4 antag -8, CHRM5 agonist -2, M5 PAM 1, M4 PAM -1, CHRM4 agonist -1 and M5 antag 8.
Screening O=C1NC[C@@H](c2ccccc2)OC(=O)[C@H](Cc2ccc(F)cc2)C/C=C\C[C@@H]1CC(=O)N(CCO)Cc1ccccc1 returned M4 antag 27*, CHRM5 agonist 0, M5 PAM -29, M4 PAM -13, CHRM4 agonist 27 and M5 antag 14.
`O=C(COC(=O)c1ccccc1C(=O)OCC(=O)NCCc1c[nH]c2ccccc12)NCCc1c[nH]c2ccccc12` gave M4 antag 43*, CHRM5 agonist 0, M5 PAM -38, M4 PAM -10, CHRM4 agonist 21 and M5 antag 32*.
For Cc1ccc(C2(C)NC(=O)N(CC(=O)N3CCc4ccccc43)C2=O)cc1 (stereo not given) the results were M4 antag -11, CHRM5 agonist 23, M5 PAM -13, M4 PAM 0, CHRM4 agonist 12 and M5 antag 10.
`Cc1nc2c(=O)[nH]n(C)c2nc1C` gave M4 antag -10, CHRM5 agonist 4, M5 PAM 7, M4 PAM 6, CHRM4 agonist 0 and M5 antag 8.
Screening CC(=O)N1N=C(c2ccc(NS(=O)(=O)c3ccccc3)cc2)CC1c1ccco1 (stereo not given) returned M4 antag 12, CHRM5 agonist 4, M5 PAM -13, M4 PAM -10, CHRM4 agonist 7 and M5 antag 16.
Screening COC(=O)c1cc(OC)c(OC)cc1NC(=O)CCN1C(=O)C2CCCCC2C1=O (stereo not given) returned M4 antag -15, CHRM5 agonist 0, M5 PAM -2, M4 PAM 6, CHRM4 agonist 2 and M5 antag 2.
Screening CCCCCCCCCCC(C(=O)O)C1(C(=O)O)CCC(=O)O1 (stereo not given) returned M4 antag 5, CHRM5 agonist 3, M5 PAM -2, M4 PAM 3, CHRM4 agonist 0 and M5 antag 8.
O=C(Nc1cccc([N+](=O)[O-])c1)NC1CCCCCCC1 was read as M4 antag 6, CHRM5 agonist 8, M5 PAM -16, M4 PAM -13, CHRM4 agonist 15 and M5 antag 29*.
Screening CCCCN(C)c1c(C)nc2ccc(C(=O)NCc3ccc4c(c3)OCO4)cn12 returned M4 antag 0, CHRM5 agonist -2, M5 PAM -6, M4 PAM -7, CHRM4 agonist 8 and M5 antag 5.
COc1ccc(S(=O)(=O)/N=C2/C=CC(=O)C(C)=C2C)cc1 was read as M4 antag 2, CHRM5 agonist 0, M5 PAM 1, M4 PAM 5, CHRM4 agonist 1 and M5 antag 2.
For O=C(CSc1ccc(F)cc1)NCC1(N2CCOCC2)CCCCC1 the results were M4 antag 2, CHRM5 agonist -6, M5 PAM -6, M4 PAM -7, CHRM4 agonist 1 and M5 antag 4.
For CCN(CCn1cccn1)C(=O)CCc1nnc(CCCc2ccccc2)o1 the results were M4 antag 7, CHRM5 agonist -2, M5 PAM -9, M4 PAM -3, CHRM4 agonist 1 and M5 antag 8.
CCOC(=O)C1CCC(CNCc2ccccc2C)CC1 (stereo not given) was read as M4 antag 34*, CHRM5 agonist -17, M5 PAM -8, M4 PAM -24, CHRM4 agonist 2 and M5 antag 0.
CC(=O)c1ccc(NC(=O)C2CCCN(S(=O)(=O)c3cccc4nonc34)C2)cc1 (stereo not given) was read as M4 antag -2, CHRM5 agonist -3, M5 PAM -4, M4 PAM -6, CHRM4 agonist 8 and M5 antag 15.
For OC(c1cc(-c2cccc(Cl)c2)nc2ccccc12)C1CCCCN1 (stereo not given) the results were M4 antag 37*, CHRM5 agonist 3, M5 PAM -1, M4 PAM 11, CHRM4 agonist 23 and M5 antag 8.
For CC1=CC(C)C(C[N+]2(C)CCCCC2)C(C)C1 (stereo not given) the results were M4 antag 8, CHRM5 agonist -10, M5 PAM -16, M4 PAM -5, CHRM4 agonist 1 and M5 antag 2.
